Holding throughout (format): functional
Assay [1] concerns Aspergillus fumigatus. The experiment in a line: Antifungal activity against Aspergillus fumigatus after 7 days by micro-broth dilution method. Particulars: 168 h. The method in brief:
(§1)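 Clinical isolates supplied by a hospital were tested by NCCLS broth microdilution. Compounds were dissolved in DMSO, serially diluted in growth medium, inoculated and incubated at 35 C. Growth was read at 7 days for filamentous fungi. MIC80 was taken as the first well with about 80% less growth than the drug-free well.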
Background: Broth dilution looks for growth in wells or tubes with falling amounts of substance.

Assay [2] relates to Candida parapsilosis. The experiment in a line: Antifungal activity against Candida parapsilosis ATCC 0306392 after 7 days by micro-broth dilution method. The conditions noted are these: Lodderomyces parapsilosis, ATCC 0306392, 168 h. The procedure, abridged: (§2)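 Micro-broth dilution followed NCCLS methods, using an ATCC standard quality-control strain for C. parapsilosis and a clinical isolate for C. tropicalis. Compounds were dissolved in DMSO, serially diluted in growth medium and incubated at 35 C. MIC80 was the first well with about 80% growth reduction compared with the drug-free well.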

For assay [3], the system named is Candida tropicalis. The experiment in a line: Antifungal activity against Candida tropicalis after 7 days by micro-broth dilution method. Particulars: 168 h. The method in brief: as §2
The test system of assay [4] is Microsporum. The experiment in a line: Antifungal activity against Microsporum gypseum after 7 days by micro-broth dilution method. Particulars: 168 h. The method in brief:
as §1

For assay [5], the system named is Trichophyton rubrum. The experiment in a line: Antifungal activity against Trichophyton rubrum after 7 days by microbroth dilution method. The conditions noted are these: 168 h. The method in brief:
as §1

The subject of assay [6] is Fonsecaea compacta. The experiment in a line: Antifungal activity against Fonsecaea compacta after 7 days by micro-broth dilution method. The conditions noted are these: 168 h. The procedure, abridged: as §1
The subject of assay [7] is Candida albicans. The experiment in a line: Antifungal activity against Candida albicans ATCC Y0109 after 24 hrs by micro-broth dilution method. The procedure, abridged:
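An ATCC standard quality-control strain was included in each run of an NCCLS micro-broth dilution assay. Compounds were dissolved in DMSO, serially diluted in growth medium and incubated at 35 C. Reading was at 24 h, and MIC80 was the first well showing roughly 80% growth reduction versus the drug-free control.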

In assay [8] the test system is Cryptococcus neoformans. The experiment in a line: Antifungal activity against Cryptococcus neoformans ATCC BLS108 after 72 hrs by micro-broth dilution method. The procedure, abridged: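 This ATCC standard quality-control strain was tested in every assay by NCCLS microdilution. Test agents were dissolved in DMSO and serially diluted in growth medium. Cultures were incubated at 35 C and read at 72 h. MIC80 was the first well with approximately 80% reduced growth relative to the drug-free well.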

≈ marks a conversion by molar mass, not a printed value. Some results are limits rather than exact numbers.

As for `Nc1ccc(N2CCN(CC(O)(Cn3cncn3)c3ccc(F)cc3F)CC2)c(F)c1` (configuration not stated), the MIC80 (in general, an inhibitory concentration at the 80% level, which refers to growth in some studies and to a panel of isolates in others) in assay [1] was found to be 4 µg/mL (≈ 9.25 µM); in assay [2] it was 0.25 µg/mL (≈ 0.578 µM); in assay [3], 4 µg/mL (≈ 9.25 µM); in assay [4], 0.0625 µg/mL (≈ 0.145 µM); in assay [5] it was 0.25 µg/mL (≈ 0.578 µM); in assay [6], 0.25 µg/mL (≈ 0.578 µM). In addition, the MIC80 in assay [7] turned out to be 0.25 µg/mL (≈ 0.578 µM); in assay [8], 0.0152 µg/mL (≈ 0.0351 µM).

For the compound `O=C(Nc1ccc(N2CCN(CC(O)(Cn3cncn3)c3ccc(F)cc3F)CC2)c(F)c1)c1ccccc1` (configuration not stated), the MIC80 in assay [1] was determined as 1 µg/mL (≈ 1.86 µM); in assay [2] it was 0.0152 µg/mL (≈ 0.0283 µM); in assay [3], 0.0039 µg/mL (≈ 0.00727 µM); in assay [4], 0.0152 µg/mL (≈ 0.0283 µM); in assay [5] it was 0.0152 µg/mL (≈ 0.0283 µM); in assay [6] it was 0.25 µg/mL (≈ 0.466 µM). Further, the MIC80 in assay [7] and in assay [8] was 0.0625 µg/mL (≈ 0.116 µM) each time.

As to `O=C(Nc1ccc(N2CCN(CC(O)(Cn3cncn3)c3ccc(F)cc3F)CC2)c(F)c1)c1ccccc1F` (configuration not stated), the MIC80 in assay [1] is 4 µg/mL (≈ 7.21 µM); in assay [2] it was below 0.0039 µg/mL; in assay [3], 0.0152 µg/mL (≈ 0.0274 µM); in assay [4], 0.0625 µg/mL (≈ 0.113 µM); in assay [5] it was 0.0152 µg/mL (≈ 0.0274 µM); in assay [6] it was 0.0625 µg/mL (≈ 0.113 µM). Moreover, the MIC80 in assay [7] and in assay [8] was 0.0152 µg/mL (≈ 0.0274 µM) each time.

As for `O=C(Nc1ccc(N2CCN(CC(O)(Cn3cncn3)c3ccc(F)cc3F)CC2)c(F)c1)c1ccc(F)cc1` (configuration not stated), the MIC80 in assay [1] turned out to be 1 µg/mL (≈ 1.8 µM); in assay [2], 0.0039 µg/mL (≈ 0.00703 µM); in assay [3], 0.0152 µg/mL (≈ 0.0274 µM); in assay [4] it was 0.0152 µg/mL (≈ 0.0274 µM); in assay [5], 0.25 µg/mL (≈ 0.451 µM); in assay [6], 0.0625 µg/mL (≈ 0.113 µM). Also, the MIC80 in assay [7] and in assay [8] was 0.0152 µg/mL (≈ 0.0274 µM) each time.

Turning to `O=C(Nc1ccc(N2CCN(CC(O)(Cn3cncn3)c3ccc(F)cc3F)CC2)c(F)c1)c1ccccc1Cl` (configuration not stated), the MIC80 in assay [1] was 1 µg/mL (≈ 1.75 µM); in assay [2] it was 0.0152 µg/mL (≈ 0.0266 µM); in assay [3], 0.0152 µg/mL (≈ 0.0266 µM); in assay [4] it was 0.0152 µg/mL (≈ 0.0266 µM); in assay [5] it was 0.0152 µg/mL (≈ 0.0266 µM); in assay [6], 0.0625 µg/mL (≈ 0.109 µM). Further, the MIC80 in assay [7] was 0.0152 µg/mL (≈ 0.0266 µM); in assay [8], 0.25 µg/mL (≈ 0.438 µM).

Turning to `O=C(Nc1ccc(N2CCN(CC(O)(Cn3cncn3)c3ccc(F)cc3F)CC2)c(F)c1)c1cccc(Cl)c1` (configuration not stated), the MIC80 turned out to be 4 µg/mL (≈ 7.01 µM) in assay [1]; 0.0152 µg/mL (≈ 0.0266 µM) in assay [2]; 0.0625 µg/mL (≈ 0.109 µM) in assay [3]; 0.0625 µg/mL (≈ 0.109 µM) in assay [4]; 0.0625 µg/mL (≈ 0.109 µM) in assay [5]; 0.25 µg/mL (≈ 0.438 µM) in assay [6]. Besides, the MIC80 in assay [7] and in assay [8] was 0.25 µg/mL (≈ 0.438 µM) in each case.

`O=C(Nc1ccc(N2CCN(CC(O)(Cn3cncn3)c3ccc(F)cc3F)CC2)c(F)c1)c1ccc(Cl)cc1` (configuration not stated): the MIC80 in assay [1] was determined as 0.25 µg/mL (≈ 0.438 µM); in assay [2] it was 0.0152 µg/mL (≈ 0.0266 µM); in assay [3], 0.0152 µg/mL (≈ 0.0266 µM); in assay [4], 0.25 µg/mL (≈ 0.438 µM); in assay [5], 0.0625 µg/mL (≈ 0.109 µM); in assay [6], 0.0625 µg/mL (≈ 0.109 µM). In addition, the values for the MIC80 in assay [7] and in assay [8] were 0.0625 µg/mL (≈ 0.109 µM) and 0.25 µg/mL (≈ 0.438 µM), respectively.

On to `O=C(Nc1ccc(N2CCN(CC(O)(Cn3cncn3)c3ccc(F)cc3F)CC2)c(F)c1)c1ccc(Cl)cc1Cl` (configuration not stated), for which the MIC80 in assay [1] stood at 0.25 µg/mL (≈ 0.413 µM); in assay [2], 0.0152 µg/mL (≈ 0.0251 µM); in assay [3], 0.0625 µg/mL (≈ 0.103 µM); in assay [4] it was 0.0039 µg/mL (≈ 0.00644 µM); in assay [5], 0.0625 µg/mL (≈ 0.103 µM); in assay [6], 0.25 µg/mL (≈ 0.413 µM). Moreover, the figures for the MIC80 in assay [7] and in assay [8] were 0.25 µg/mL (≈ 0.413 µM) and 0.0625 µg/mL (≈ 0.103 µM), respectively.

`O=C(Nc1ccc(N2CCN(CC(O)(Cn3cncn3)c3ccc(F)cc3F)CC2)c(F)c1)c1ccccc1Br` (configuration not stated): the MIC80 in assay [1] turned out to be 1 µg/mL (≈ 1.62 µM); in assay [2] it was 0.0152 µg/mL (≈ 0.0247 µM); in assay [3], 0.0152 µg/mL (≈ 0.0247 µM); in assay [4], 0.0625 µg/mL (≈ 0.102 µM); in assay [5] it was 0.0039 µg/mL (≈ 0.00634 µM); in assay [6], 0.25 µg/mL (≈ 0.406 µM). Moreover, the MIC80 in assay [7] and in assay [8] was 0.0625 µg/mL (≈ 0.102 µM) in each case.

Regarding `C[C@@H]1[C@H](O)[C@@H](C)/C=C/C=C/C=C/C=C/C=C/C=C/C=C/[C@H](O[C@@H]2O[C@H](C)[C@@H](O)[C@H](N)[C@@H]2O)C[C@@H]2O[C@](O)(C[C@@H](O)C[C@@H](O)[C@H](O)CC[C@@H](O)C[C@@H](O)CC(=O)O[C@H]1C)C[C@H](O)[C@H]2C(=O)O` [AMPHOTERICIN B], the MIC80 was 4 µg/mL (≈ 4.33 µM) in assay [1]; 0.0152 µg/mL (≈ 0.0164 µM) in assay [2]; 0.0625 µg/mL (≈ 0.0676 µM) in assay [3]; 0.0039 µg/mL (≈ 0.00422 µM) in assay [4]; 1 µg/mL (≈ 1.08 µM) in assay [5]; 16 µg/mL (≈ 17.3 µM) in assay [6]. For the same compound, the MIC80 in assay [7] and in assay [8] was 1 µg/mL (≈ 1.08 µM) throughout.

Consider `OC(Cn1cncn1)(Cn1cncn1)c1ccc(F)cc1F` [FLUCONAZOLE], for which the MIC80 in assay [1] came to 64 µg/mL (≈ 209 µM); in assay [2], 1 µg/mL (≈ 3.27 µM); in assay [3] it was 1 µg/mL (≈ 3.27 µM); in assay [4], 0.25 µg/mL (≈ 0.816 µM); in assay [5], 0.25 µg/mL (≈ 0.816 µM); in assay [6], 16 µg/mL (≈ 52.2 µM). In addition, the MIC80 was 4 µg/mL (≈ 13.1 µM) in assay [7] and 1 µg/mL (≈ 3.27 µM) in assay [8].

Turning to `CCC(C)n1ncn(-c2ccc(N3CCN(c4ccc(OCC5COC(Cn6cncn6)(c6ccc(Cl)cc6Cl)O5)cc4)CC3)cc2)c1=O` (configuration not stated) [ITRACONAZOLE], the MIC80 stood at 1 µg/mL (≈ 1.42 µM) in assay [1]; 0.25 µg/mL (≈ 0.354 µM) in assay [2]; 0.25 µg/mL (≈ 0.354 µM) in assay [3]; 0.0152 µg/mL (≈ 0.0215 µM) in assay [4]; 0.0152 µg/mL (≈ 0.0215 µM) in assay [5]; 0.25 µg/mL (≈ 0.354 µM) in assay [6]. Besides, the MIC80 in assay [7] and in assay [8] was 1 µg/mL (≈ 1.42 µM) throughout.

Turning to `CC(=O)N1CCN(c2ccc(OC[C@H]3CO[C@](Cn4ccnc4)(c4ccc(Cl)cc4Cl)O3)cc2)CC1` [KETOCONAZOLE], the MIC80 in assay [1] was determined as 1 µg/mL (≈ 1.88 µM); in assay [2], 0.0625 µg/mL (≈ 0.118 µM); in assay [3], 0.0625 µg/mL (≈ 0.118 µM); in assay [4], 0.0039 µg/mL (≈ 0.00734 µM); in assay [5] it was 0.0625 µg/mL (≈ 0.118 µM); in assay [6], 0.0625 µg/mL (≈ 0.118 µM). In addition, the MIC80 in assay [7] and in assay [8] was 0.0625 µg/mL (≈ 0.118 µM) in each case.

For `C[C@@H](c1ncncc1F)[C@](O)(Cn1cncn1)c1ccc(F)cc1F` [VORICONAZOLE], the MIC80 is above 64 µg/mL in assay [1]; 1 µg/mL (≈ 2.86 µM) in assay [2]; 0.25 µg/mL (≈ 0.716 µM) in assay [3]; 0.0039 µg/mL (≈ 0.0112 µM) in assay [4]; 0.0039 µg/mL (≈ 0.0112 µM) in assay [5]; 0.0152 µg/mL (≈ 0.0435 µM) in assay [6]. The MIC80 in assay [7] and in assay [8] was 0.0152 µg/mL (≈ 0.0435 µM) in each case.
